Reference: ChEMBL document CHEMBL1122032, “Dopaminergic activity of substituted 6-chloro-1-phenyl-2,3,4,5-tetrahydro-1H-3-benzazepines” (J Med Chem, 1982)
Calls of active or inactive are those of the source. The rule behind the calls is not given here.

Legend:
Canis familiaris [1] = species: Canis familiaris; test: Renal blood flow was measured in dogs; Significant activity; format: functional, organism-based; conditions: Canis lupus familiaris; Kidney
Canis familiaris [2] = species: Canis familiaris; test: Renal vascular resistance was calculated as the ratio of the mean arterial blood pressure / mean renal blood flow; I=Inactive; format: functional, organism-based; conditions: Canis lupus familiaris
Rattus norvegicus [3] = test: Central dopaminergic activity for minimum concentration which produced 500 rotations(ip); format: functional
Outline: (§1)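 Rats with substantia nigra lesions scored for contralateral rotation after intraperitoneal dosing (routine), oral dosing for selected compounds, or intracaudal administration for intrinsic activity. RD500 and RD1000 are the minimum doses giving 500 and 1000 turns, respectively, in 2 h.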

Canis familiaris [4] = species: Canis familiaris; test: Renal blood flow was measured in dogs; Highly significant activity; format: functional, organism-based; conditions: Canis lupus familiaris; Kidney
Canis familiaris [5] = species: Canis familiaris; test: Renal vascular resistance was calculated as the ratio of the mean arterial blood pressure / mean renal blood flow; Highly significant activity; format: functional, organism-based; conditions: Canis lupus familiaris
Canis familiaris [6] = test: Compound was evaluated for determining renal vascular resistance(iv) in dogs; format: functional, Canis lupus familiaris
Outline: (§2)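 Secondary renal screen in anesthetized dogs: cumulative dose-response by infusing drug at progressively increasing rates, 5 min per dose level. RVR ED15 is the average minimum cumulative dose lowering RVR by 15%; maximum effect is the average maximum % fall in RVR. Selectivity ratios are separations between RVR ED15 and doses giving 30% change in iliac vascular resistance, 20% in MABP, 20% in HR.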

Canis familiaris [7] = species: Canis familiaris; test: Compound was evaluated for average maximum percent decrease in renal vascular resistance in dogs; format: functional, Canis lupus familiaris; outline: as §2
Rattus norvegicus [8] = species: Rattus norvegicus; test: Central dopaminergic activity against contralateral rotation(500) in lesioned rats; format: functional; outline: as §1
Rattus norvegicus [9] = test: Central dopaminergic activity for minimum concentration which produced 500 rotations at the dose of 10 mg/kg (i.p.) in 2 h; I=Inactive; format: functional, organism-based; parameters: dose 10 mg/kg; outline: as §1
[10] = Selectivity ratio of compound as ED15 relative to heart rate(HR) ED20; format: functional; outline: as §2
[11] = Selectivity ratio of compound as ratio of ED15 relative to mean arterial blood pressure(MABP) ED20; format: functional; outline: as §2
[12] = Selectivity ratio of Compound as ratio of ED15 relative to iliac vascular resistance(IVR) ED30; format: functional; outline: as §2
Rattus norvegicus [13] = species: Rattus norvegicus; test: Adenylase cyclase activity in rat striatal membranes; format: functional, organism-based, Membrane; conditions: Striatum
Rattus norvegicus [14] = species: Rattus norvegicus; test: Central dopaminergic activity against contralateral rotation(500) in lesioned rats(ic); format: functional; outline: as §1
Rattus norvegicus [15] = test: Central dopaminergic activity for minimum concentration which produced 500 rotations(ip) in 2 h; format: functional; outline: as §1
Canis familiaris [16] = species: Canis familiaris; test: Renal blood flow was measured in dogs; I=Inactive; format: functional, organism-based; conditions: Canis lupus familiaris; Kidney
Rattus norvegicus [17] = test: Central dopaminergic activity for minimum concentration which produced 500 rotations at the dose of 2.0 mg/kg (i.p.) in 2 h; format: functional; conditions: route intraperitoneal; outline: as §1
Rattus norvegicus [18] = test: Central dopaminergic activity against contralateral rotation(1000) in lesioned rats at the dose of 6.0 mg/kg (p.o.) in 2 h; format: functional; conditions: route oral
Outline: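 Oral dosing in rats with substantia nigra lesions, scoring contralateral rotations. RD1000 is the minimum dose producing 1000 turns in 2 h.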

Q: Which results are given for `Cl.Oc1cc2c(c(Cl)c1O)CCN(Cc1ccc(C(F)(F)F)cc1)CC2c1ccccc1` (stereo unspecified)?
A: RBF (Canis familiaris [1]): Significant activity; RVR (Canis familiaris [2]): inactive; RD500 (Rattus norvegicus [3]): 455 turns/2 h

Q: With `CS(=O)(=O)O.Oc1ccc(C2CNCCc3c2cc(O)c(O)c3Cl)cc1` (stereo unspecified) [FENOLDOPAM MESYLATE] as the compound, how does the RBF (Canis familiaris [4]) read?
A: The RBF was “Highly significant activity”.

Q: And the RVR (Canis familiaris [5])?
A: The RVR was “Significant activity”.

Q: And the “RVR ED15” value (Canis familiaris [6])?
A: The value was 0.0003 mg/kg.

Q: And the “Decrease RVR” value (Canis familiaris [7])?
A: Its value is 59%.

Q: What about the RD500 (Rattus norvegicus [8]) of the same compound?
A: Its RD500 is 0.5 ug rat-1.

Q: What about the RD500 (Rattus norvegicus [9]) of the same compound?
A: Its RD500 is “inactive”.

Q: What about the Ratio [10] of the same compound?
A: Its Ratio is >6072.

Q: And the Ratio [11]?
A: Its Ratio is >6072.

Q: And the Ratio [12]?
A: The Ratio was > 6070.

Q: With `CN1CCc2c(cc(O)c(O)c2Cl)C(c2ccccc2)C1.Cl` (stereo unspecified) as the compound, how does the RBF (Canis familiaris [1]) read?
A: The RBF was “Significant activity”.

Q: And the RVR (Canis familiaris [5])?
A: Its RVR is “Significant activity”.

Q: And the EC50 (Rattus norvegicus [13])?
A: Its EC50 is 0.6 µM.

Q: And the RD500 (Rattus norvegicus [14])?
A: The RD500 was 0.32 ug rat-1.

Q: What about the RD500 (Rattus norvegicus [15]) of the same compound?
A: Its RD500 is 0.03 mg/kg.

Q: Which RBF (Canis familiaris [16]) does the source give for `Br.CN1CCc2c(cc(O)c(O)c2Cl)C(c2cccc(C(F)(F)F)c2)C1` (stereo unspecified) here?
A: The RBF was “inactive”.

Q: And the RVR (Canis familiaris [2])?
A: Its RVR is “inactive”.

Q: And the RD500 (Rattus norvegicus [17])?
A: Its RD500 is 594 turns/2 h.

Q: What about the RD1000 (Rattus norvegicus [18]) of the same compound?
A: Its RD1000 is 296 turns/2 h.
